TRPC4 potent = allosterically enhances the mouse TRPC4 cation channel. Q9QUQ5. HEK293 TRPC4beta/mu-opioid, DAMGO EC20, Fluo-4 Ca2+ flux; hits give high values. B-score at 10 µM. 310,000 compounds, 0.42% hits. AID 2227;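 active = B-score of calcium response area above 5 SD of library B-scores, with initial fluorescence ratio within 5 SD of library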;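 also: B-score of integrated fluorescence ratio over time as area under calcium response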
TRPC4 act = activators of mouse TRPC4 channel; HEK293 TRPC4beta/mu-opioid, Fluo4 calcium fluorescence; hits give high values; B-score at 10 µM; 310,000 compounds, 0.49% hits;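 active = B-score above 5 SD of library B-scores, and initial fluorescence ratio not above library mean plus 5 SD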;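 also: positive B-score marks a calcium rise read as TRPC4 activation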
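Assay system: HEK293 stable line with TRPC4beta plus mu-opioid receptor. Times: dye 45 min RT, read 110 s. Measured by: kinetic Fluo4 calcium fluorescence. Measure: B score of integrated ratio. Controls: assay buffer as low control, maximal DAMGO as high control.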
TRPC6 inhibitor = inhibitors of mouse TRPC6 channel; B-score at 10 µM; HEK293-TRPC6, membrane potential dye, ACh-evoked depolarization; hits give low values; Q61143; 310,000 compounds, 1.1% hits;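 active = B-score under library mean minus 3 SD, initial fluorescence not abnormally high, positive integrated signal ratio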;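 also: B-score derived from integrated fluorescence ratio over the kinetic read; more negative B-score means stronger inhibition of depolarization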
Target sequence (Q61143 whole entry, looked up): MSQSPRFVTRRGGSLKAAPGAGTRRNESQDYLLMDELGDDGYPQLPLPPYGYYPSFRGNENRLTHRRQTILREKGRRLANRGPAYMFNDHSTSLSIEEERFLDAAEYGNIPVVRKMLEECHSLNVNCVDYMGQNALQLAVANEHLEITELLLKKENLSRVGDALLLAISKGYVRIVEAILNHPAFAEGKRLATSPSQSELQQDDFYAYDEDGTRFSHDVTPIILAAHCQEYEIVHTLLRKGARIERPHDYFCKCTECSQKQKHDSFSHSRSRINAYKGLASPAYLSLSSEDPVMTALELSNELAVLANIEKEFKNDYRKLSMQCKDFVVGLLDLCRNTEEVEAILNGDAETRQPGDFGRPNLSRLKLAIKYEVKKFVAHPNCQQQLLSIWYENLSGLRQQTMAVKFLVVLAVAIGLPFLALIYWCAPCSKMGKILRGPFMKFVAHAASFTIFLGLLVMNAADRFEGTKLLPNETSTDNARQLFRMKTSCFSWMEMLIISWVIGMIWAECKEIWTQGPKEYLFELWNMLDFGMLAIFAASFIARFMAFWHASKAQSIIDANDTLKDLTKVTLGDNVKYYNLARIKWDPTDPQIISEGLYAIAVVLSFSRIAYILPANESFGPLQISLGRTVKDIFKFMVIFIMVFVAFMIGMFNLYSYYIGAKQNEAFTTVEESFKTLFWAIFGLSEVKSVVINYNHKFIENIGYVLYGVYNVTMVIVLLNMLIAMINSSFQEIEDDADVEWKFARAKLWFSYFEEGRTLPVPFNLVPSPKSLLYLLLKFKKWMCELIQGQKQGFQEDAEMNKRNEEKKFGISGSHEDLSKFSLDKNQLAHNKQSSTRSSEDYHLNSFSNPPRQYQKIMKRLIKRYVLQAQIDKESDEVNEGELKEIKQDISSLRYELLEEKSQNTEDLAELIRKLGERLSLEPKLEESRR
TRPC6 act = mouse TRPC6 channel activation; HEK293-TRPC6 membrane potential dye fluorescence; hits give high values; B-score at 10 µM; 310,000 compounds, 0.13% hits; AID 2550;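 active = B-score of the integrated fluorescence ratio above library mean plus 3 SD, and starting fluorescence ratio within library mean plus 5 SD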;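 also: higher score means more depolarization so channel activation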
TRPC4 block = blocks the mouse TRPC4 cation channel. Q9QUQ5. HEK293 TRPC4beta/mu-opioid, DAMGO-evoked Fluo4 calcium flux; hits give low values. B-score at 10 µM. 300,000 compounds, 0.39% hits. AID 2247;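 active = B-score over 3 SD under the library average, no early fluorescence shift, positive overall ratio signal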
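Material: HEK293 cells with stable TRPC4beta plus mu-opioid receptor expression / Probe or stimulus: DAMGO in two steps, submaximal then maximal / Compound: single concentration per test compound / Technique: kinetic Fluo4 fluorescence imaging of calcium influx / Read-out: per-well B score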
TRPC4 spec 2 = second selectivity test of TRPC6 inhibitors: effect on mouse TRPC4; shares compounds with TRPC6 inhibitor; HEK293 TRPC4/MOR, membrane potential dye fluorescence; channel activated by saturating DAMGO dose; inhibition, % at 10 µM; 920 compounds, 42% hits; AID 2776;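 active = compounds whose fluorescence signal differed from control wells by over 3 SD, either direction, in both duplicate plates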
TRPC4 spec = tests whether TRPC6 inhibitors also affect mouse TRPC4; 920 compounds, 61% hits; HEK293 TRPC4/mu-opioid, membrane potential fluorescence; shares compounds with TRPC6 inhibitor; activity change, negative = inhibition, % at 10 µM;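 active = rise or fall in signal beyond 3 SD of buffer-only wells in both replicate plates, either sign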;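 also: integrated kinetic ratio of fluorescence range over baseline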
HEK293 MPD ctr 2-1 = second counter-screen for TRPC6 inhibitors: parental HEK293 cells. shares compounds with TRPC6 inhibitor. parental HEK293 membrane potential dye fluorescence; maximal acetylcholine challenge after compound addition. signal change vs control, % at 10 µM. 920 compounds, 31% hits. AID 2779;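 active = membrane potential signal moving either way by over 3 SD of the maximum-effect control, in both duplicate plates, meaning non-specific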
HEK293 MPD ctr-1 = parental HEK293 nonspecific activity of TRPC6 inhibitors; shares compounds with TRPC6 inhibitor; parental HEK293 membrane potential dye fluorescence; membrane potential signal change, % at 10 µM; 920 compounds, 60% hits; AID 2780;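 active = membrane potential signal shifting up or down by more than 3 SD of buffer-only wells, on both duplicate plates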
HEK293 MPD ctr-2 = parental HEK293 nonspecific activity of TRPC6 modulators | shares compounds with TRPC6 inhibitor | membrane potential dye fluorescence | membrane potential signal change, % at 10 µM | 2,400 compounds, 51% hits;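 active = membrane potential signal moves up or down beyond 5 SD from buffer-only wells, on both duplicate plates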
HEK293 MPD ctr 2-2 = second counter-screen for TRPC6 modulators: effect in parental HEK293 cells; shares compounds with TRPC6 inhibitor; membrane potential dye fluorescence; after compound, maximal acetylcholine stimulation; inhibition, % at 10 µM; 2,400 compounds, 14% hits;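 active = membrane potential signal drops by more than 5 SD from the mean control signal, in both duplicate plates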;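 also: plate controls were acetylcholine ECmax control wells for no effect and buffer only wells for full effect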
TRPC4 ctr mod = tests whether TRPC6 modulators also affect mouse TRPC4 | shares compounds with TRPC6 inhibitor | HEK293 TRPC4/mu-opioid, membrane potential fluorescence | percent change from control (negative = decrease, positive = increase), % at 10 µM | 2,400 compounds, 69% hits | AID 488927;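 active = membrane potential signal moved up or down beyond 5 SD of buffer control wells, in both duplicate plates, actives on both sides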;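 also: plate controls were assay buffer wells for no effect and DAMGO maximal-effect wells for full effect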
TRPC4 ctr inh 2 = second check of whether TRPC6 modulators also affect mouse TRPC4. shares compounds with TRPC6 inhibitor. HEK293 TRPC4/mu-opioid, membrane potential dye fluorescence; stimulated with maximal-effect DAMGO. inhibition, % at 10 µM. 2,400 compounds, 55% hits. AID 488928;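 active = drop in membrane potential signal beyond 5 SD of the control wells in both duplicate plates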;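 also: TRPC4 counter screen for TRPC6 hits run under conditions tuned for TRPC6 not TRPC4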
TRPC6 inh conf = confirmation of mouse TRPC6 inhibitors; 3,300 compounds, 43% hits; HEK293-TRPC6, membrane potential dye, ACh-evoked depolarization; inhibition, % at 10 µM; shares compounds with TRPC6 inhibitor;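 active = fluorescence ratio falls more than 5 SD below the full-stimulation control mean, in both duplicate runs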;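 also: integrated fluorescence ratio of peak minus minimum over baseline after agonist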
TRPC6 act confirm = mouse TRPC6 activator confirmation | HEK293-TRPC6 membrane potential dye fluorescence, FDSS | AID 488961 | activation, % at 10 µM | shares compounds with TRPC6 inhibitor | 2,800 compounds, 11% hits;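 active = ratio signal rise beyond 5 SD above unstimulated control wells' mean, seen in both duplicate runs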;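 also: plate controls were buffer EC0 wells for no effect and acetylcholine ECmax response for full effect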
The depositor's hits bear a star. Only some compounds are listed: those with a hit (about 2.3% of all), similar ones and a draw of the others.

Cc1ccc(CCNC(=O)C2CCCN(S(=O)(=O)c3cccc4nsnc34)C2)cc1 (stereo not given) was read as TRPC4 potent inactive, TRPC4 act inactive, TRPC6 inhibitor -6*, TRPC6 act inactive, TRPC4 block inactive, HEK293 MPD ctr-2 inactive, HEK293 MPD ctr 2-2 inactive, TRPC4 ctr mod inactive, TRPC4 ctr inh 2 inactive, TRPC6 inh conf inactive and TRPC6 act confirm inactive.
`CC(=O)c1ccccc1NC(=O)c1ccc(N2CCCC2=O)cc1` gave TRPC4 potent inactive, TRPC4 act inactive, TRPC6 inhibitor inactive, TRPC6 act inactive and TRPC4 block inactive.
Cc1cccn2c(=O)c3cc(C(=O)NC4CCCC4)c(=N)n(CC4CCCO4)c3nc12 (stereo not given) was read as TRPC4 potent inactive, TRPC4 act inactive, TRPC6 inhibitor -5.8*, TRPC6 act inactive, TRPC4 block inactive, HEK293 MPD ctr-2 inactive, HEK293 MPD ctr 2-2 inactive, TRPC4 ctr mod inactive, TRPC4 ctr inh 2 32%*, TRPC6 inh conf inactive and TRPC6 act confirm inactive.
`CSc1cccc(CN(C)C(=O)C2CCC(=O)N(CCCN3CCCC3=O)C2)c1` (stereo not given) gave TRPC4 potent inactive, TRPC4 act inactive, TRPC6 inhibitor inactive, TRPC6 act inactive and TRPC4 block inactive.
CCOC(=O)c1ccc(NC(=O)CN(Cc2ccc(Cl)cc2)S(C)(=O)=O)cc1 was read as TRPC4 potent inactive, TRPC4 act inactive, TRPC6 inhibitor -6.6*, TRPC6 act inactive, TRPC4 block inactive, TRPC4 spec 2 inactive, TRPC4 spec -12%*, HEK293 MPD ctr 2-1 inactive, HEK293 MPD ctr-1 inactive, TRPC6 inh conf inactive and TRPC6 act confirm inactive.
`CCN(CC)c1ccc(S(=O)(=O)N(CC)CC)cc1NC(=O)C1CCCC1` gave TRPC4 potent inactive, TRPC4 act inactive, TRPC6 inhibitor -14*, TRPC6 act 21*, TRPC4 block inactive, HEK293 MPD ctr-2 182%*, HEK293 MPD ctr 2-2 inactive, TRPC4 ctr mod 34%*, TRPC4 ctr inh 2 36%*, TRPC6 inh conf 116%* and TRPC6 act confirm 162%*.
CC(C)(C)OC(=O)NC1CC2CCCC(C1)N2Cc1ccccc1 (stereo not given) was read as TRPC4 potent inactive, TRPC4 act inactive, TRPC6 inhibitor -5.6*, TRPC6 act inactive, TRPC4 block inactive, HEK293 MPD ctr-2 inactive, HEK293 MPD ctr 2-2 88%*, TRPC4 ctr mod 14%*, TRPC4 ctr inh 2 29%* and TRPC6 inh conf 74%*.
For CN1CCN(CC(O)(c2ccc(Cl)cc2)c2ccc(Cl)cc2)CC1 the results were TRPC4 potent inactive, TRPC4 act inactive, TRPC6 inhibitor -7.3*, TRPC6 act inactive, TRPC4 block inactive, TRPC4 spec 2 inactive, TRPC4 spec 4.3%*, HEK293 MPD ctr 2-1 inactive, HEK293 MPD ctr-1 1.8%*, TRPC6 inh conf inactive and TRPC6 act confirm inactive.
CCN(CC)CCCNC(=S)N1CCn2c(nc3ccccc32)C1 was read as TRPC4 potent inactive, TRPC4 act inactive, TRPC6 inhibitor inactive, TRPC6 act inactive and TRPC4 block inactive.
For CN(C)CCOc1nc(-c2ccccc2)nc2c1oc1ccccc12 the results were TRPC4 potent inactive, TRPC4 act 45*, TRPC6 inhibitor -8.9*, TRPC6 act inactive, TRPC4 block inactive, TRPC4 spec 2 62%*, TRPC4 spec inactive, HEK293 MPD ctr 2-1 inactive, HEK293 MPD ctr-1 inactive, TRPC6 inh conf inactive and TRPC6 act confirm inactive.
For COc1ccc([N+](=O)[O-])cc1NCc1cccnc1 the results were TRPC4 potent inactive, TRPC4 act inactive, TRPC6 inhibitor inactive, TRPC6 act inactive and TRPC4 block inactive.
For CN(C)/C(Cn1cncn1)=C1/N=C(c2ccccc2)OC1=O the results were TRPC4 potent inactive, TRPC4 act inactive, TRPC6 inhibitor inactive, TRPC6 act inactive and TRPC4 block inactive.
For C=CCn1c(=N)n(CC(=O)c2ccc(Br)s2)c2ccccc21 the results were TRPC4 potent inactive, TRPC4 act inactive, TRPC6 inhibitor -8*, TRPC6 act inactive, TRPC4 block inactive, TRPC4 spec 2 13%*, TRPC4 spec 17%*, HEK293 MPD ctr 2-1 inactive, HEK293 MPD ctr-1 inactive, TRPC6 inh conf 65%* and TRPC6 act confirm inactive.
For CNC(=O)NC(=O)COc1ccc2oc3c(c2c1)CCCC3 the results were TRPC4 potent inactive, TRPC4 act inactive, TRPC6 inhibitor inactive, TRPC6 act inactive and TRPC4 block inactive.
CCN(CC)CCCNc1nc(-c2ccccc2)nc2ccccc12 was read as TRPC4 potent inactive, TRPC4 act inactive, TRPC6 inhibitor -8.8*, TRPC6 act inactive, TRPC4 block inactive, TRPC4 spec 2 40%*, TRPC4 spec -27%*, HEK293 MPD ctr 2-1 35%*, HEK293 MPD ctr-1 -355%*, TRPC6 inh conf 76%* and TRPC6 act confirm inactive.
`NCCCn1c(C(=O)c2ccc(Cl)cc2)c2ccc(C(F)(F)F)cc2[n+]1[O-]` gave TRPC4 potent inactive, TRPC4 act inactive, TRPC6 inhibitor -9.3*, TRPC6 act inactive, TRPC4 block inactive, TRPC4 spec 2 56%*, TRPC4 spec -11%*, HEK293 MPD ctr 2-1 inactive, HEK293 MPD ctr-1 -180%*, TRPC6 inh conf 67%* and TRPC6 act confirm inactive.

Compound activity (PubChem BioAssay)
